What was measured:
Mus musculus [1] = assay: Anti-inflammatory activity against croton oil induced ear edema Swiss mouse model assessed as edema inhibition at 1.00 mg per ear, TOP measured after 6 hrs relative to control; type: functional
How it was run: (§1)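 Male Swiss mice (20–30 g), n=7/group. Croton oil (200 µg/ear in 70% acetone) applied to the inner left ear, with vehicle alone on the right ear. Treatments in 20 µL 70% acetone were then applied topically to the left ear at 0.625 or 1.25 mg/ear, or 1 mg/ear for the reference drug. After 6 h, 6.0 mm ear disks were weighed and % edema inhibition calculated.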

Mus musculus [2] = assay: Anti-inflammatory activity against croton oil induced ear edema Swiss mouse model assessed as edema inhibition at 0.625 mg per ear, TOP measured after 6 hrs relative to control; type: functional; how it was run: as §1
Mus musculus [3] = assay: Anti-inflammatory activity against croton oil induced ear edema Swiss mouse model assessed as edema inhibition at 1.25 mg per ear, TOP measured after 6 hrs relative to control; type: functional; how it was run: as §1
[4] = target: T1, Prostaglandin G/H synthase 1 (Ovis aries) (UniProt P05979); assay: Inhibition of ovine COX-1 at 1.95 uM by microplate reader analysis relative to control
T1 sequence (whole entry): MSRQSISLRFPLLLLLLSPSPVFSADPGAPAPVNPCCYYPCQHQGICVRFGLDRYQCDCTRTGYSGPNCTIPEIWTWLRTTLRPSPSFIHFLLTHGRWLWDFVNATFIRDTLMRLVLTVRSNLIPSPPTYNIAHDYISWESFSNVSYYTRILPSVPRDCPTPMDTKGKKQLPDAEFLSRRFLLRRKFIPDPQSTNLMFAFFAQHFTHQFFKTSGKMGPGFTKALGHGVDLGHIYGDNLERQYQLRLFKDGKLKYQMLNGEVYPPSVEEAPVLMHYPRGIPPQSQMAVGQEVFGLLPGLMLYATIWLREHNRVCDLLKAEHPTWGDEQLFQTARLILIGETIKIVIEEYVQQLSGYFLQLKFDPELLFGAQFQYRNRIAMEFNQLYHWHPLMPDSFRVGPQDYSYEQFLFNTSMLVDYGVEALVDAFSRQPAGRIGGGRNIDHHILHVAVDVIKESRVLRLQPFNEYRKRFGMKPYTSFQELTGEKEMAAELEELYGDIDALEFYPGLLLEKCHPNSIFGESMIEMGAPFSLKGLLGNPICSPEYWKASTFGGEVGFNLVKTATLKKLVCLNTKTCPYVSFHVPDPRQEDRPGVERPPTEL
How it was run: (§2)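 Kit-based cyclooxygenase inhibitor screen using human recombinant COX-2 or ovine COX-1, run per the manufacturer's procedure. Compound was tested at 1.95 and 31.25 µM. Absorbance was read at 405 nm. % inhibition was derived from %B/B0 on a standard curve.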

[5] = target: T1, Prostaglandin G/H synthase 1 (Ovis aries); assay: Inhibition of ovine COX-1 at 31.25 uM by microplate reader analysis relative to control; how it was run: as §2
[6] = target: T2, Prostaglandin G/H synthase 2 (Homo sapiens) (UniProt P35354); assay: Inhibition of human recombinant COX-2 at 1.95 uM by microplate reader analysis relative to control; how it was run: as §2
T2 sequence (whole entry): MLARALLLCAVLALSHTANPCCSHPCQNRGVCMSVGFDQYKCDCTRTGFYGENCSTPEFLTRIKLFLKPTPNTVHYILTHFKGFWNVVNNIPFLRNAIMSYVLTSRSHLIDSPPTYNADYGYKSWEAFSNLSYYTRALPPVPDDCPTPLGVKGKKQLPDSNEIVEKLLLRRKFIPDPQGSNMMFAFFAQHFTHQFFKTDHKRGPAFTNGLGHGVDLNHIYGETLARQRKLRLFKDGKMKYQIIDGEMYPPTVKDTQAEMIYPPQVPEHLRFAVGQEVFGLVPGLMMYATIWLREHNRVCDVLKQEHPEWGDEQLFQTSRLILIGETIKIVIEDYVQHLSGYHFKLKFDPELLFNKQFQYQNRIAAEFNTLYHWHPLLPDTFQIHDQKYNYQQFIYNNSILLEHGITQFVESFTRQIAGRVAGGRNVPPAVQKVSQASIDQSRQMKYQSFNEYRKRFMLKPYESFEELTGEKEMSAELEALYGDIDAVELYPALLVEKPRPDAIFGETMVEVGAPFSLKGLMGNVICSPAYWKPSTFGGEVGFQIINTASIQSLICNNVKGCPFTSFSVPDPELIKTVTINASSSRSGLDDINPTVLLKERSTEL

[7] = Cytotoxicity against mouse L929 cells assessed as reduction in cell viability incubated for 72 hrs by MTT assay; type: toxicity, cell-based
How it was run: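 Fibroblasts (CCL-1) were seeded at 2.5 × 10^5 cells/mL in DMEM + 10% FBS and grown 24 h at 37 °C, 5% CO2 to confluence. They were exposed to 100–1000 µM compound for 72 h, then given MTT (2 mg/mL) for 4 h. Formazan was dissolved in DMSO and read at 492 nm. Viability relative to control gave CC50.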

[8] = target: T2, Prostaglandin G/H synthase 2 (Homo sapiens); assay: Inhibition of human recombinant COX-2 at 31.25 uM by microplate reader analysis relative to control; how it was run: as §2

Structure (SMILES)	inhibition (INH) (Mus musculus [2]) [%]	inhibition (INH) (Mus musculus [3]) [%]	other results
COc1ccc2c(c1)c(CC(=O)O)c(C)n2C(=O)c1ccc(Cl)cc1 [INDOMETHACIN]	–	–	inhibition (INH) (Mus musculus [1]): 98.2%
N#Cc1cc2c(-c3ccc(Cl)cc3)n[nH]c(=O)c2[nH]c1=O	49	50.4	–
CCOC(=O)c1cc2c(-c3ccc([N+](=O)[O-])cc3)n[nH]c(=O)c2[nH]c1=O	64.2	–	–
N#Cc1cc2c(-c3ccc(Cl)cc3)nn(-c3ccccc3)c(=O)c2[nH]c1=O	62.8	81.8	inhibition [4]: 22.1%; inhibition [5]: 30.6%; inhibition [6]: 20.2%; IC50 at 72 h [7]: 249 µM; inhibition [8]: 40.3%
O=C(O)c1cc2c(-c3ccc(Cl)cc3)n[nH]c(=O)c2[nH]c1=O	65.9	75.2	–
O=C(O)c1cc2c(-c3ccc([N+](=O)[O-])cc3)n[nH]c(=O)c2[nH]c1=O	63.2	56.2	–
N#Cc1cc2c(-c3ccc([N+](=O)[O-])cc3)nn(-c3ccccc3)c(=O)c2[nH]c1=O	–	78.5	–
